Tested on: Klebsiella pneumoniae
Test: Antimicrobial activity against extended spectrum beta-lactamases-producing Klebsiella pneumoniae 10-3 after 18-24 hrs by two-fold serial dilution method
Assay type: functional
Method in brief: (§1)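 Agar-medium twofold serial dilution against Gram-positive and Gram-negative strains; MIC taken as the lowest compound concentration giving complete inhibition of bacterial growth after incubation at 35 °C for 18-24 h.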

How did the MIC turn out when `COc1ccc(CO/N=C2\CN(c3nc4c(cc3F)c(=O)c(C(=O)O)cn4C3CC3)CC2CN)c(OC)c1OC.CS(=O)(=O)O` (racemic) was run?
Its MIC is greater than 128 µg/mL.

Tested on: Enterococcus faecalis
Test: Antimicrobial activity against Enterococcus faecalis 10-7 after 18-24 hrs by two-fold serial dilution method
Assay type: functional
Method in brief: as §1

For `COc1ccc(CO/N=C2\CN(c3nc4c(cc3F)c(=O)c(C(=O)O)cn4C3CC3)CC2CN)c(OC)c1OC.CS(=O)(=O)O` (racemic), which MIC is on record?
The MIC was 2 µg/mL.

Tested on: Enterococcus faecium
Test: Antimicrobial activity against Enterococcus faecium 10-5 after 18-24 hrs by two-fold serial dilution method
Assay type: functional
Method in brief: as §1

For `COc1ccc(CO/N=C2\CN(c3nc4c(cc3F)c(=O)c(C(=O)O)cn4C3CC3)CC2CN)c(OC)c1OC.CS(=O)(=O)O` (racemic), which MIC is on record?
Its MIC is 4 µg/mL.

Tested on: Streptococcus pneumoniae
Test: Antimicrobial activity against extended spectrum beta-lactamases-producing Streptococcus pneumoniae 10-1 after 18-24 hrs by two-fold serial dilution method
Assay type: functional
Method in brief: as §1

`COc1ccc(CO/N=C2\CN(c3nc4c(cc3F)c(=O)c(C(=O)O)cn4C3CC3)CC2CN)c(OC)c1OC.CS(=O)(=O)O` (racemic) was tested. Which MIC did it give?
Its MIC is 0.5 µg/mL.

Tested on: Staphylococcus epidermidis
Test: Antimicrobial activity against extended spectrum beta-lactamases-producing methicillin-sensitive Staphylococcus epidermidis 10-13 after 18-24 hrs by two-fold serial dilution method
Assay type: functional
Method in brief: as §1

For `COc1ccc(CO/N=C2\CN(c3nc4c(cc3F)c(=O)c(C(=O)O)cn4C3CC3)CC2CN)c(OC)c1OC.CS(=O)(=O)O` (racemic), which MIC is on record?
Its MIC is 0.03 µg/mL.

Tested on: Escherichia coli
Test: Antimicrobial activity against Escherichia coli 10-2 after 18-24 hrs by two-fold serial dilution method
Assay type: functional
Method in brief: as §1

`COc1ccc(CO/N=C2\CN(c3nc4c(cc3F)c(=O)c(C(=O)O)cn4C3CC3)CC2CN)c(OC)c1OC.CS(=O)(=O)O` (racemic) was tested. Which MIC did it give?
The MIC was 16 µg/mL.

Tested on: Klebsiella pneumoniae
Test: Antimicrobial activity against Klebsiella pneumoniae 10-2 after 18-24 hrs by two-fold serial dilution method
Assay type: functional
Method in brief: as §1

`COc1ccc(CO/N=C2\CN(c3nc4c(cc3F)c(=O)c(C(=O)O)cn4C3CC3)CC2CN)c(OC)c1OC.CS(=O)(=O)O` (racemic) was tested. Which MIC did it give?
The MIC was greater than 128 µg/mL.

Tested on: Escherichia coli
Test: Antimicrobial activity against Escherichia coli ATCC 25922 after 18-24 hrs by two-fold serial dilution method
Assay type: functional
Method in brief: as §1

With `COc1ccc(CO/N=C2\CN(c3nc4c(cc3F)c(=O)c(C(=O)O)cn4C3CC3)CC2CN)c(OC)c1OC.CS(=O)(=O)O` (racemic) as the compound, how does the MIC read?
The MIC was 0.03 µg/mL.

Tested on: Escherichia coli
Test: Antimicrobial activity against Escherichia coli 10-1 after 18-24 hrs by two-fold serial dilution method
Assay type: functional
Method in brief: as §1

With `COc1ccc(CO/N=C2\CN(c3nc4c(cc3F)c(=O)c(C(=O)O)cn4C3CC3)CC2CN)c(OC)c1OC.CS(=O)(=O)O` (racemic) as the compound, how does the MIC read?
Its MIC is 64 µg/mL.

Tested on: Pseudomonas aeruginosa
Test: Antimicrobial activity against extended spectrum beta-lactamases-producing Pseudomonas aeruginosa 10-15 after 18-24 hrs by two-fold serial dilution method
Assay type: functional
Method in brief: as §1

With `COc1ccc(CO/N=C2\CN(c3nc4c(cc3F)c(=O)c(C(=O)O)cn4C3CC3)CC2CN)c(OC)c1OC.CS(=O)(=O)O` (racemic) as the compound, how does the MIC read?
Its MIC is 16 µg/mL.

Tested on: Staphylococcus epidermidis
Test: Antimicrobial activity against extended spectrum beta-lactamases-producing methicillin-resistant Staphylococcus epidermidis 10-10 after 18-24 hrs by two-fold serial dilution method
Assay type: functional
Method in brief: (§2)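 Agar twofold serial dilution MIC against clinical isolates. MIC was taken as the lowest concentration giving complete inhibition of bacterial growth after incubation at 35 °C for 18-24 h.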

How did the MIC turn out when `COc1ccc(CO/N=C2\CN(c3nc4c(cc3F)c(=O)c(C(=O)O)cn4C3CC3)CC2CN)c(OC)c1OC.CS(=O)(=O)O` (racemic) was run?
Its MIC is 2 µg/mL.

Tested on: Klebsiella pneumoniae
Test: Antimicrobial activity against extended spectrum beta-lactamases-producing Klebsiella pneumoniae 10-2 after 18-24 hrs by two-fold serial dilution method
Assay type: functional
Method in brief: as §1

`COc1ccc(CO/N=C2\CN(c3nc4c(cc3F)c(=O)c(C(=O)O)cn4C3CC3)CC2CN)c(OC)c1OC.CS(=O)(=O)O` (racemic) was tested. Which MIC did it give?
Its MIC is greater than 128 µg/mL.

Tested on: Staphylococcus aureus
Test: Antimicrobial activity against extended spectrum beta-lactamases-producing methicillin-resistant Staphylococcus aureus 10-11 after 18-24 hrs by two-fold serial dilution method
Assay type: functional
Method in brief: as §2

With `COc1ccc(CO/N=C2\CN(c3nc4c(cc3F)c(=O)c(C(=O)O)cn4C3CC3)CC2CN)c(OC)c1OC.CS(=O)(=O)O` (racemic) as the compound, how does the MIC read?
The MIC was 2 µg/mL.

Tested on: Staphylococcus epidermidis
Test: Antimicrobial activity against extended spectrum beta-lactamases-producing methicillin-sensitive Staphylococcus epidermidis 10-15 after 18-24 hrs by two-fold serial dilution method
Assay type: functional
Method in brief: as §1

`COc1ccc(CO/N=C2\CN(c3nc4c(cc3F)c(=O)c(C(=O)O)cn4C3CC3)CC2CN)c(OC)c1OC.CS(=O)(=O)O` (racemic) was tested. Which MIC did it give?
The MIC was 2 µg/mL.

Tested on: Streptococcus pneumoniae
Test: Antimicrobial activity against extended spectrum beta-lactamases-producing Streptococcus pneumoniae 10-4 after 18-24 hrs by two-fold serial dilution method
Assay type: functional
Method in brief: as §1

Which MIC does the source give for `COc1ccc(CO/N=C2\CN(c3nc4c(cc3F)c(=O)c(C(=O)O)cn4C3CC3)CC2CN)c(OC)c1OC.CS(=O)(=O)O` (racemic) here?
The MIC was 0.06 µg/mL.

Tested on: Klebsiella pneumoniae
Test: Antimicrobial activity against Klebsiella pneumoniae 10-3 after 18-24 hrs by two-fold serial dilution method
Assay type: functional
Method in brief: as §1

Which MIC does the source give for `COc1ccc(CO/N=C2\CN(c3nc4c(cc3F)c(=O)c(C(=O)O)cn4C3CC3)CC2CN)c(OC)c1OC.CS(=O)(=O)O` (racemic) here?
The MIC was 8 µg/mL.

Tested on: Escherichia coli
Test: Antimicrobial activity against Escherichia coli 10-3 after 18-24 hrs by two-fold serial dilution method
Assay type: functional
Method in brief: as §1

For `COc1ccc(CO/N=C2\CN(c3nc4c(cc3F)c(=O)c(C(=O)O)cn4C3CC3)CC2CN)c(OC)c1OC.CS(=O)(=O)O` (racemic), which MIC is on record?
Its MIC is 16 µg/mL.

Tested on: Pseudomonas aeruginosa
Test: Antimicrobial activity against extended spectrum beta-lactamases-producing Pseudomonas aeruginosa 10-20 after 18-24 hrs by two-fold serial dilution method
Assay type: functional
Method in brief: as §1

For `COc1ccc(CO/N=C2\CN(c3nc4c(cc3F)c(=O)c(C(=O)O)cn4C3CC3)CC2CN)c(OC)c1OC.CS(=O)(=O)O` (racemic), which MIC is on record?
Its MIC is 4 µg/mL.

— ChEMBL document CHEMBL2062435, “Synthesis and in vitro antibacterial activity of gemifloxacin derivatives containing a substituted benzyloxime moiety” (2012)
